{"source": "ChEMBL document CHEMBL2163200", "about": "“Synthesis, biological evaluation, and structure-activity relationships of novel substituted N-phenyl ureidobenzenesulfonate derivatives blocking cell cycle progression in S-phase and inducing DNA double-strand breaks” (J Med Chem, 2012)", "key": {"HT-29": {"system": "HT-29", "experiment": "Cytotoxicity against human HT-29 cells after 48 hrs by SRB assay", "type": "functional, cell-based", "details": "HT-29, 48 h", "in_short": "(§1)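 NCI sulforhodamine B protocol. Cells were grown in high-glucose DMEM with 5% FBS and seeded per well at 4 × 10^3 (HT-29), 3.5 × 10^3 (M21) or 3 × 10^3 (MCF-7), then allowed 24 h to attach. Serial dilutions from 200 μM to 780 nM final were applied in DMSO <0.5% for 48 h. Cells were fixed with cold TCA (10% final) and stained with SRB, with absorbance read at 530–568 nm. Growth inhibition was computed against day-0 plates, giving the 50% inhibitory concentration. At least two experiments in triplicate, CV <10%.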"}, "Jurkat [1]": {"system": "Jurkat", "experiment": "Cell cycle arrest in human Jurkat E6-1 cells assessed as accumulation at G2/M phase at 29 uM after 24 hrs by FACS flow cytometry", "type": "functional", "in_short": "(§2)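 Jurkat E6 cells grown in RPMI 1640 with 10% FBS at 37 °C, 5% CO2. Compounds were serially diluted in medium starting 50% above the M21 IC50. 4.0 × 10^5 cells were exposed for 24 h, then washed and spiked with chicken red blood cells as internal standard. Cells were fixed in ice-cold ethanol, stained with 1 μg/mL DAPI on ice for 1 h, and phase distribution was read by flow cytometry. The control was 0.5% DMSO.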"}, "Jurkat [2]": {"system": "Jurkat", "experiment": "Cell cycle arrest in human Jurkat E6-1 cells assessed as accumulation at G0/G1 phase at 29 uM after 24 hrs by FACS flow cytometry", "type": "functional", "in_short": "(§3)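 Jurkat E6 cells cultured in RPMI 1640 with 10% FBS at 37 °C, 5% CO2. Compounds serially diluted in medium, starting 50% above the M21 IC50. 4.0 × 10^5 cells were exposed for 24 h. Cells were washed with PBS, chicken red blood cells added as internal standard, and fixed in ice-cold EtOH. After 1 h on ice in PBS with 1 μg/mL DAPI, phase distribution was read by flow cytometry. DMSO-treated cells served as control.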"}, "Jurkat [3]": {"system": "Jurkat", "experiment": "Cell cycle arrest in human Jurkat E6-1 cells assessed as accumulation at S phase at 29 uM after 24 hrs by FACS flow cytometry", "type": "functional", "in_short": "(§4)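 Jurkat E6 T-lymphoblasts in RPMI 1640 with 10% FBS, 37 °C, 5% CO2. […] Chicken red blood cells were added as internal standard. Cells were fixed in ice-cold EtOH and stained with 1 μg/mL DAPI on ice for 1 h before flow cytometry of phase distribution. Vehicle control was 0.5% DMSO.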"}, "M21 [4]": {"system": "M21", "experiment": "Cytotoxicity against human M21 cells after 48 hrs by SRB assay", "type": "functional, cell-based", "details": "M21, 48 h", "in_short": "as §1"}, "Jurkat [5]": {"system": "Jurkat", "experiment": "Cell cycle arrest in human Jurkat E6-1 cells assessed as accumulation at G2/M phase at 32 uM after 24 hrs by FACS flow cytometry", "type": "functional", "in_short": "as §2"}, "MCF7": {"system": "MCF7", "experiment": "Cytotoxicity against human MCF7 cells after 48 hrs by SRB assay", "type": "functional, cell-based", "details": "MCF7, 48 h", "in_short": "as §1"}, "Jurkat [6]": {"system": "Jurkat", "experiment": "Cell cycle arrest in human Jurkat E6-1 cells assessed as accumulation at G0/G1 phase at 32 uM after 24 hrs by FACS flow cytometry", "type": "functional", "in_short": "as §3"}, "Jurkat [7]": {"system": "Jurkat", "experiment": "Cell cycle arrest in human Jurkat E6-1 cells assessed as accumulation at S phase at 32 uM after 24 hrs by FACS flow cytometry", "type": "functional", "in_short": "as §4"}, "Jurkat [8]": {"system": "Jurkat", "experiment": "Cell cycle arrest in human Jurkat E6-1 cells assessed as accumulation at S phase at 16 uM after 24 hrs by FACS flow cytometry", "type": "functional", "in_short": "as §2"}, "Jurkat [9]": {"system": "Jurkat", "experiment": "Cell cycle arrest in human Jurkat E6-1 cells assessed as accumulation at G0/G1 phase at 16 uM after 24 hrs by FACS flow cytometry", "type": "functional", "in_short": "as §3"}, "Jurkat [10]": {"system": "Jurkat", "experiment": "Cell cycle arrest in human Jurkat E6-1 cells assessed as accumulation at G2/M phase at 16 uM after 24 hrs by FACS flow cytometry", "type": "functional", "in_short": "as §3"}, "Jurkat [11]": {"system": "Jurkat", "experiment": "Cell cycle arrest in human Jurkat E6-1 cells assessed as accumulation at G0/G1 phase at 31 uM after 24 hrs by FACS flow cytometry", "type": "functional", "in_short": "as §3"}, "Jurkat [12]": {"system": "Jurkat", "experiment": "Cell cycle arrest in human Jurkat E6-1 cells assessed as accumulation at S phase at 31 uM after 24 hrs by FACS flow cytometry", "type": "functional", "in_short": "as §4"}, "M21 [13]": {"system": "M21", "experiment": "Induction of DNA damage response in human M21 cells assessed as phosphorylation of H2AX into gammaH2AX at IC50 after 24 hrs by DAPI staining-based immunofluorescence assay", "type": "functional, cell-based", "in_short": "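M21 cells (1 × 10^5) on fibronectin-coated coverslips, grown 24 h, then exposed to agent for 24 h at 37 °C; 0.5% DMSO control. Fixed with 3.7% formaldehyde and permeabilized with 0.1% saponin/3% BSA. Probed with mouse anti-H2AX pS139 antibody for 2 h at room temperature. Nuclei counterstained with DAPI; nuclear γH2AX foci viewed by epifluorescence microscopy.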"}, "Jurkat [14]": {"system": "Jurkat", "experiment": "Cell cycle arrest in human Jurkat E6-1 cells assessed as accumulation at G2/M phase at 31 uM after 24 hrs by FACS flow cytometry", "type": "functional", "in_short": "as §2"}, "Jurkat [15]": {"system": "Jurkat", "experiment": "Cell cycle arrest in human Jurkat E6-1 cells assessed as accumulation at G0/G1 phase at 14 uM after 24 hrs by FACS flow cytometry", "type": "functional", "in_short": "as §3"}, "Jurkat [16]": {"system": "Jurkat", "experiment": "Cell cycle arrest in human Jurkat E6-1 cells assessed as accumulation at G2/M phase at 14 uM after 24 hrs by FACS flow cytometry", "type": "functional", "in_short": "as §3"}, "Jurkat [17]": {"system": "Jurkat", "experiment": "Cell cycle arrest in human Jurkat E6-1 cells assessed as accumulation at S phase at 14 uM after 24 hrs by FACS flow cytometry", "type": "functional", "in_short": "as §2"}, "Jurkat [18]": {"system": "Jurkat", "experiment": "Cell cycle arrest in human Jurkat E6-1 cells assessed as accumulation at S phase at 48 uM after 24 hrs by FACS flow cytometry", "type": "functional", "in_short": "as §4"}, "Jurkat [19]": {"system": "Jurkat", "experiment": "Cell cycle arrest in human Jurkat E6-1 cells assessed as accumulation at G2/M phase at 48 uM after 24 hrs by FACS flow cytometry", "type": "functional", "in_short": "as §2"}, "Jurkat [20]": {"system": "Jurkat", "experiment": "Cell cycle arrest in human Jurkat E6-1 cells assessed as accumulation at G0/G1 phase at 48 uM after 24 hrs by FACS flow cytometry", "type": "functional", "in_short": "as §3"}, "Jurkat [21]": {"system": "Jurkat", "experiment": "Cell cycle arrest in human Jurkat E6-1 cells assessed as accumulation at G2/M phase at 25 uM after 24 hrs by FACS flow cytometry", "type": "functional", "in_short": "as §2"}, "Jurkat [22]": {"system": "Jurkat", "experiment": "Cell cycle arrest in human Jurkat E6-1 cells assessed as accumulation at S phase at 25 uM after 24 hrs by FACS flow cytometry", "type": "functional", "in_short": "as §2"}, "Jurkat [23]": {"system": "Jurkat", "experiment": "Cell cycle arrest in human Jurkat E6-1 cells assessed as accumulation at G0/G1 phase at 25 uM after 24 hrs by FACS flow cytometry", "type": "functional", "in_short": "as §3"}}, "note": "The source made the active and inactive calls. The calls are words filed in the database; no cut-off is given here.", "data": [{"smiles": "CCCc1ccccc1NS(=O)(=O)c1ccc(NC(=O)NCCCl)cc1", "values": [{"measurement": "IC50", "setting": "HT-29", "result": 21, "unit": "µM"}, {"measurement": "Activity", "setting": "Jurkat [1]", "result": 28, "unit": "%"}, {"measurement": "Activity", "setting": "Jurkat [2]", "result": 28, "unit": "%"}, {"measurement": "Activity", "setting": "Jurkat [3]", "result": 44, "unit": "%"}, {"measurement": "IC50", "setting": "M21 [4]", "result": 29, "unit": "µM"}]}, {"smiles": "CCNC(=O)Nc1cccc(S(=O)(=O)Oc2ccc(O)cc2)c1", "values": [{"measurement": "Activity", "setting": "Jurkat [5]", "result": 18, "unit": "%"}, {"measurement": "IC50", "setting": "HT-29", "result": 75, "unit": "µM"}, {"measurement": "IC50", "setting": "MCF7", "result": 64, "unit": "µM"}, {"measurement": "Activity", "setting": "Jurkat [6]", "result": 43, "unit": "%"}, {"measurement": "Activity", "setting": "Jurkat [7]", "result": 39, "unit": "%"}, {"measurement": "IC50", "setting": "M21 [4]", "result": 42, "unit": "µM"}]}, {"smiles": "CCc1ccccc1NS(=O)(=O)c1ccc(NC(=O)NCCCl)cc1", "values": [{"measurement": "IC50", "setting": "HT-29", "result": 40, "unit": "µM"}, {"measurement": "IC50", "setting": "MCF7", "result": 33, "unit": "µM"}, {"measurement": "Activity", "setting": "Jurkat [8]", "result": 43, "unit": "%"}, {"measurement": "Activity", "setting": "Jurkat [9]", "result": 41, "unit": "%"}, {"measurement": "Activity", "setting": "Jurkat [10]", "result": 16, "unit": "%"}, {"measurement": "IC50", "setting": "M21 [4]", "result": 68, "unit": "µM"}]}, {"smiles": "O=C(NCCCCl)Nc1ccc(S(=O)(=O)Oc2ccc(O)cc2)cc1", "values": [{"measurement": "Activity", "setting": "Jurkat [11]", "result": 23, "unit": "%"}, {"measurement": "IC50", "setting": "HT-29", "result": 50, "unit": "µM"}, {"measurement": "Activity", "setting": "Jurkat [12]", "result": 65, "unit": "%"}, {"measurement": "IC50", "setting": "MCF7", "result": 51, "unit": "µM"}, {"measurement": "Activity", "setting": "M21 [13]", "result": "Active"}, {"measurement": "Activity", "setting": "Jurkat [14]", "result": 12, "unit": "%"}, {"measurement": "IC50", "setting": "M21 [4]", "result": 47, "unit": "µM"}]}, {"smiles": "CCCc1ccccc1OS(=O)(=O)c1cccc(NC(=O)NCCCCl)c1", "values": [{"measurement": "Activity", "setting": "Jurkat [15]", "result": 52, "unit": "%"}, {"measurement": "IC50", "setting": "HT-29", "result": 14, "unit": "µM"}, {"measurement": "IC50", "setting": "MCF7", "result": 14, "unit": "µM"}, {"measurement": "Activity", "setting": "Jurkat [16]", "result": 9, "unit": "%"}, {"measurement": "Activity", "setting": "Jurkat [17]", "result": 39, "unit": "%"}, {"measurement": "IC50", "setting": "M21 [4]", "result": 15, "unit": "µM"}]}, {"smiles": "Cc1ccccc1NS(=O)(=O)c1ccc(NC(=O)NCCCl)cc1", "values": [{"measurement": "IC50", "setting": "HT-29", "result": 55, "unit": "µM"}, {"measurement": "Activity", "setting": "Jurkat [18]", "result": 35, "unit": "%"}, {"measurement": "Activity", "setting": "Jurkat [19]", "result": 20, "unit": "%"}, {"measurement": "Activity", "setting": "Jurkat [20]", "result": 45, "unit": "%"}, {"measurement": "IC50", "setting": "M21 [4]", "result": 63, "unit": "µM"}]}, {"smiles": "Cc1ccccc1NS(=O)(=O)c1cccc(NC(=O)NCCCCl)c1", "values": [{"measurement": "Activity", "setting": "Jurkat [21]", "result": 17, "unit": "%"}, {"measurement": "IC50", "setting": "HT-29", "result": 42, "unit": "µM"}, {"measurement": "Activity", "setting": "Jurkat [22]", "result": 38, "unit": "%"}, {"measurement": "IC50", "setting": "MCF7", "result": 52, "unit": "µM"}, {"measurement": "Activity", "setting": "Jurkat [23]", "result": 45, "unit": "%"}, {"measurement": "IC50", "setting": "M21 [4]", "result": 60, "unit": "µM"}]}]}
